Measurements reported in ChEMBL document CHEMBL1152798, “Unsymmetrically disubstituted urea derivatives: a potent class of antiglycating agents” (Bioorg Med Chem, 2009).

Test: Antiglycation activity of compound assessed as inhibition of BSA-derived advance glycated end product formation after 7 days by spectrofluorimeter
Type: physicochemical
Settings: not given; call rule not given here
Summary of the method: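 BSA (10 mg/mL) mixed with anhydrous glucose (50 mg/mL) and test sample in equal parts, in sodium phosphate buffer pH 7.4 (67 mM Na2HPO4, 3 mM sodium azide), incubated 37 °C for 7 days. Protein precipitated with TCA and centrifuged, pellet washed with 10% TCA, then redissolved in PBS. AGE fluorescence read at excitation 370 nm, emission 440 nm. % inhibition computed against glycated control (BSA + glucose + buffer).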

SMILES | IC50
Cc1cccc(C)c1NC(=O)Nc1ccccc1 | Not Active
Cc1cccc(C)c1NC(=O)Nc1cccc(Cl)c1 | Not Active
Cc1cccc(NC(=O)Nc2cccc(Cl)c2)c1C | Not Active
Cc1cccc(NC(=O)Nc2ccccc2)c1C | Not Active
Cc1ccc(NC(=O)Nc2ccccc2)c(C)c1 | Not Active
Cc1ccc(C)c(NC(=O)Nc2ccccc2)c1 | Not Active

Continued, values first:

IC50 | SMILES
Not Active | Cc1cc(C)cc(NC(=O)Nc2ccccc2)c1
Not Active | Cc1ccc(NC(=O)Nc2cccc(Cl)c2)c(C)c1
Not Active | Cc1ccc(NC(=O)Nc2cccc(Cl)c2)cc1C
Not Active | Cc1ccc(C)c(NC(=O)Nc2cccc(Cl)c2)c1

Same assay, conditions: read-out: IC50

SMILES | IC50 [µM]
O=C(Nc1ccccc1)Nc1cccc(Br)c1 | 4.26
COc1ccc(NC(=O)Nc2ccccc2)cc1 | 8.4
O=C(Nc1cccc(Cl)c1)Nc1ccccc1Br | 6.6
Cc1ccc(NC(=O)Nc2ccccc2)cc1C | 9
O=C(Nc1ccccc1)Nc1ccc(Cl)c(Cl)c1 | 838
O=C(Nc1cccc(Cl)c1)Nc1cccc(Br)c1 | 8.16
O=C(Nc1ccc(Br)cc1)Nc1cccc(Cl)c1 | 6.4
COc1ccccc1NC(=O)Nc1cccc(Cl)c1 | 7.02
COc1cccc(NC(=O)Nc2ccccc2)c1 | 229
O=C(Nc1ccccc1)Nc1cccc([N+](=O)[O-])c1 | 7.27
COc1ccc([N+](=O)[O-])cc1NC(=O)Nc1ccccc1 | 162
O=C(Nc1ccccc1)Nc1ccccc1Br | 120
O=C(Nc1ccccc1)Nc1ccc(Br)cc1 | 6.1
COc1ccc(NC(=O)Nc2cccc(Cl)c2)cc1 | 7.14

Results, then the molecule that gave them:

IC50 [µM] | SMILES
5.8 | COc1cccc(NC(=O)Nc2cccc(Cl)c2)c1
906 | Cc1cc(C)cc(NC(=O)Nc2cccc(Cl)c2)c1
408 | COc1ccc([N+](=O)[O-])cc1NC(=O)Nc1cccc(Cl)c1
15.2 | O=C(Nc1cccc(Cl)c1)Nc1ccc(Cl)c(Cl)c1
41.9 | C[C@@H]1O[C@@H](OC[C@H]2O[C@@H](Oc3c(-c4ccc(O)c(O)c4)oc4cc(O)cc(O)c4c3=O)[C@H](O)[C@@H](O)[C@@H]2O)[C@H](O)[C@H](O)[C@H]1O [RUTIN]
